# HCV core dimer – blocks dimerization of HCV core protein | TR-FRET GST/Flag-core106 dimerization, 1536-well | inhibition, % at 5 µM | 300,000 tested, 0.33% active;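 active = inhibition above the mean of all tested compounds plus 3 SD, set per screening campaign, cut at about 45% in these data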
#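 assay system = GST-tagged and Flag-tagged HCV core protein residues 1-106 | controls = unlabelled core106 and no-GST-core106 wells | incubation = compound-protein-antibody incubation 4 h at 22.5 °C | probe or stimulus = Eu donor and XL665 acceptor anti-tag antibodies | read-out = % inhibition based on acceptor/donor emission ratio | signal = TR-FRET 671 and 617 nm emission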
# ASAP1 inh – inhibitors of human ASAP1 ArfGAP activity | 360,000 tested, 0.19% active | ASAP1-stimulated ARF1 GTP hydrolysis, GDP FP detection | inhibition, % at 16.5 µM; in the data active = inhibition above about 25%;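 also: 0% = vehicle with enzyme and substrate and 100% = no enzyme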
# Target sequence (Q9ULH1 325-724 limits assumed): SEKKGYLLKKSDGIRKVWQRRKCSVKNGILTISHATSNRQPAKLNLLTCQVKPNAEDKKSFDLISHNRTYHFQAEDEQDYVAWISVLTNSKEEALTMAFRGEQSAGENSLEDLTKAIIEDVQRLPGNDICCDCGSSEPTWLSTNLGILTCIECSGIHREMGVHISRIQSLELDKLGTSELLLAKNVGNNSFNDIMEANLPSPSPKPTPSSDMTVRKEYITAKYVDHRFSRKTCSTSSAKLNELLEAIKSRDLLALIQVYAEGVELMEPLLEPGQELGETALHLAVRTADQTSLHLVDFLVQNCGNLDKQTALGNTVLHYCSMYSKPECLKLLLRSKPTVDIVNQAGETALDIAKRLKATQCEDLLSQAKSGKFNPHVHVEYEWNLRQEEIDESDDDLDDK
# NPR1 activator – GC-A (human) enzyme activation; P16066; HEK293 GC-A cells, cGMP TR-FRET, EC30 ANP; 0% at EC30 ANP, 100% saturating ANP; 370,000 tested, 0.14% active; AID 1671463; activation, % at 10 µM; in the data active = activation above about 40%
# NPR2 activator – GC-B (human) receptor activation | P20594 | HEK293-GC-B cells, CNP EC30, cGMP TR-FRET; 0% at EC30 CNP, 100% saturating CNP | activation, % at 10 µM | 370,000 tested, 0.11% active | AID 1920062;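 active = activation at 10 µM reaching about 35% in either raw or pattern-adjusted values, limit read from the data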
# Fh CTSL1 inh – blocks F. hepatica cathepsin L1 in PFM18AAP counter-screen. inhibition, % at 5.96 µM. AID 1906. recombinant F. hepatica cathepsin L1, Z-Leu-Arg-MCA fluorescence. 300,000 tested, 0.49% active;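 active = inhibition above the mean of all tested compounds plus 3 SD, set per screening campaign, cut at about 17% in these data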;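 also: 0% = plate median of test compound wells and 100% = 1 µM Z-Phe-Ala-diazomethylketone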
# ARFGAP1 inhibitor – inhibits rat ARF GTPase activating protein 1. Q62848. Arfgap1-stimulated ARF1 GTP hydrolysis, GDP FP detection. inhibition, % at 16.5 µM. 360,000 tested, 0.26% active. AID 651572;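 active = inhibition above a per-plate limit, mean inhibition of low control wells plus 3 SD, cut at about 25% in these data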;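 also: 0% = DMSO wells with enzyme and 100% = wells lacking Arfgap1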
# Target sequence (Q62848 1-136 limits assumed): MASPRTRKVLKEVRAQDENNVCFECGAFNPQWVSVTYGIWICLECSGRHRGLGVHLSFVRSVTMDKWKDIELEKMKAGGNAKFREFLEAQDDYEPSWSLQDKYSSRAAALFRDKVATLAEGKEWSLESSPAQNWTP
#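 Assay system: Rat Arfgap1 GAP domain (His6, aa 1-136), purified enzyme | Buffer or medium: HEPES 25 mM pH 7.5, NaCl 150 mM, MgCl2, DTT | Schedule: GTP hydrolysis reaction 2 h at 25 °C | Signal: FP of antibody-bound GDP Alexa 633 tracer, ex 620/em 688 nm | Measure: Percent inhibition of Arfgap1-stimulated GTP hydrolysis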
# ASAP1 inh confirm – confirmation of human ASAP1 inhibitors; shares compounds with ASAP1 inh; inhibition, % at 16.5 µM; 620 tested, 37% active; ASAP1-stimulated Arf1 GTPase, GDP fluorescence polarization;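 active = mean inhibition over triplicates exceeds the hit threshold derived for the earlier primary screening run, cut at about 25% in these data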
# * marks the source's active call; other numbers are inactive results; nt = no result given. The list is not random: actives were taken first. Their share in the collection is about 1.2%.
SMILES,HCV core dimer,ASAP1 inh,NPR1 activator,NPR2 activator,Fh CTSL1 inh,ARFGAP1 inhibitor,ASAP1 inh confirm
CCc1nn(CCCC(=O)N2CCc3ccccc3C2)c(=O)c2cc3occc3n12,9.8,-6.4,-3.2,-6.2,-0.9,7.8,nt
Cc1ccc(C(=O)Cn2c(=N)n(N)c3ccccc32)cc1,2.1,-4.1,-4.5,0.7,-1.6,6.0,nt
CCOC(=O)c1c(-c2ccccc2)csc1NC(=S)NC,-2.0,8.2,-1.3,-4.4,-3.5,-1.1,nt
O=[N+]([O-])c1ccc2[nH]cc(S(=O)(=O)N3CCN(c4cccc(Cl)c4)CC3)c2c1,16.4,3.1,-33.7,-7.3,2.5,9.7,nt
O=S(=O)(c1ccc(Oc2ccccc2)cc1)N1CCOCC1,1.0,-1.7,5.1,2.4,-1.8,-5.9,nt
O=C(COCc1cc(-c2ccc3c(c2)OCO3)on1)N1CCCCC1,13.8,11.8,1.9,-3.3,-1.6,13.2,nt
O=C1C2CC=CCC2C(=O)N1Cc1nnc(-c2ccc(Cl)cc2)o1 (stereo not given),7.2,16.1,1.2,1.8,1.1,8.6,nt
COc1ccc(/C=N/NC(=O)c2cc3c(ccc4ccccc43)o2)c(OC)c1,nt,33.8*,26.8,-3.0,nt,8.1,16.0
CN(Cc1cccc(Cl)c1Cl)C(=O)CCNC(=O)c1ccco1,nt,29.1*,0.7,-0.8,nt,-3.8,1.2
CCOc1ccc2[nH]c(C(=O)N/N=C/c3cc(OC)c(OC)c(OC)c3)cc2c1,1.3,27.3*,4.5,3.7,6.7,20.5,50.7*
O=C(Nc1c(-c2ccc3c(c2)OCO3)[nH][nH]c1=O)c1ccccc1,nt,30.3*,1.4,0.7,nt,15.1,10.8
CCOC(=O)Cc1csc(SCn2nnc3ccccc3c2=O)n1,2.4,-11.4,-0.9,-2.7,3.3,9.4,nt
CC(=O)Nc1c2c(nn1-c1ccccc1)CSC2,5.7,-8.0,3.6,4.0,-2.6,12.0,nt
NC1=NN(c2c(Cl)cc(Cl)cc2Cl)C(=O)C1,nt,25.8*,2.1,2.7,nt,-4.9,6.4
COC(=O)c1ccccc1-c1ccc(C(c2c(C)[nH][nH]c2=O)c2c(C)[nH][nH]c2=O)o1,-5.6,30.7*,4.3,8.6,4.3,20.5,-0.5
O=[N+]([O-])c1ccccc1OCCOc1ccccc1[N+](=O)[O-],5.8,81.3*,-3.5,0.6,-4.4,34.9*,102.1*
CCOC(=O)c1c(-c2ccc(C)o2)csc1NC(=O)CSc1nnc(C)s1,4.8,0.7,2.7,5.8,2.5,-2.3,nt
Cc1nnc(-c2cccc(Br)c2)c2cn(-c3cccc(Br)c3)nc12,-44.5,27.5*,5.6,0.1,1.6,13.6,20.4
CCC(=O)Nc1cccc(C2=NOC3(C2)C[C@@H](C(N)=O)N(C(=O)c2ccccc2C(=O)c2ccccc2)C3)c1 (stereo not given in full),-11.2,9.8,-0.9,-0.6,3.7,3.4,nt
O=C(COc1ccccc1F)Nc1ccc2c(c1)CCC2,nt,5.6,1.1,-1.0,nt,-5.2,nt
Cc1nnc2sc(-c3ccc(NC(=O)c4ccc(-c5ccc(Cl)cc5Cl)o4)cc3)nn12,12.0,111.8*,-2.6,-9.0,-0.1,20.1,55.5*
CC1OC(Nc2cccc3ccccc23)C(O)C(O)C1O (stereo not given),-3.7,26.2*,-5.2,3.6,9.1,9.1,4.0
CC1CCCC(C)N1C(=O)COC(=O)CCC(=O)c1ccc(F)cc1 (stereo not given),nt,28.9*,5.2,3.1,nt,-3.6,1.8
O=C(N[C@@H]1C[C@@H]2O[C@@H](CO)CC[C@@H]2O[C@@H]1CCc1ccc(-c2cccnc2)cc1)c1cccc(F)c1,nt,nt,0.4,-2.4,nt,nt,nt
Cc1ccc(-c2cc(C(=O)N/N=C/c3c(C)nn(-c4ccccc4)c3C)[nH]n2)cc1,nt,25.5*,-6.4,-0.3,nt,15.0,6.6
SMILES,HCV core dimer,ASAP1 inh,NPR1 activator,NPR2 activator,Fh CTSL1 inh,ARFGAP1 inhibitor,ASAP1 inh confirm
Cc1ccc(-c2cc(C(=O)N/N=C/c3c(C)nn(-c4ccccc4)c3C)n[nH]2)s1,nt,25.8*,-8.2,0.5,nt,16.6,34.1*
COC(=O)Nc1ccc(S(=O)(=O)N2CCCC(C(=O)N3CCCCC3)C2)cc1 (stereo not given),-1.3,-6.6,-4.9,0.6,-6.3,2.9,nt
CCN1C=C(Cc2cccs2)C2=C(C1)C(c1cccs1)C(C#N)=C(N)O2 (stereo not given),38.5,25.1*,-5.0,-9.9,1.6,-4.0,6.7
NC(=O)CN1C(=O)NC2(CCCc3ccccc32)C1=O (stereo not given),-0.1,25.1*,-1.0,0.4,-2.1,1.5,5.0
O=C(Nc1nc(-c2ccccc2)cs1)c1ccc2c(=O)n3c(nc2c1)CCCCC3,17.9,13.9,4.6,1.9,-0.2,-2.2,nt
Cc1ccc(NC(=O)C(OC(=O)c2ccc(O)cc2)c2ccccc2)cc1Cl (stereo not given),16.9,27.6*,0.3,6.8,-8.5,9.7,-0.7
Cc1nc(NCCc2ccc(S(N)(=O)=O)cc2)c2c(C)c(C)sc2n1,7.2,24.7*,-0.7,3.2,3.4,14.4,3.2
Clc1ccc(Nc2ncn[nH]2)cc1,-2.6,5.7,2.7,-1.7,0.5,4.4,nt
COc1ccc(C(=O)N/N=C/c2cn[nH]c2-c2ccc(OC)cc2OC)cc1,-3.3,29.0*,-0.9,-1.1,1.0,4.0,19.4
O=C(N/N=C/c1cccc(NC(=O)c2ccc(Cl)cc2)c1)c1ccc(O)cc1,1.0,0.1,-5.5,2.5,1.4,-6.4,nt
Cc1ccc(C2CCN(C(=O)Nc3ccc(F)cc3)C2)cc1 (stereo not given),0.1,6.9,-2.0,-8.6,-3.9,-7.9,nt
CCC(C(=O)Nc1cnccn1)c1ccccc1 (stereo not given),0.5,-16.0,1.1,2.2,8.0,7.6,nt
CN(CC(=O)NCCCN1CCOCC1)S(=O)(=O)c1ccc(F)cc1,6.8,-5.6,3.3,0.9,1.8,3.1,nt
C#Cc1ccc(C(=O)NCc2ccc(N3CCCC3=O)cc2)cc1,27.4,6.2,-1.9,-0.2,1.9,-1.5,nt
Nc1c(S(=O)(=O)c2cccs2)c2nc3ccccc3nc2n1Cc1ccccc1,10.7,26.1*,-9.6,-12.6,2.9,16.4,7.6
Cc1ccc(NC(=O)CSc2nnc(-c3ccc(S(=O)(=O)N4CCCC4)cc3)o2)cc1C,-2.1,30.7*,-3.5,-7.9,1.0,-5.5,4.3

# Bioassay records: PubChem BioAssay, several laboratories
